Bioassay records from PubChem BioAssay.
KDM4C inh – blocks human GASC-1 (KDM4C) demethylase activity; inhibition, % at 12.5 µM; GST-KDM4C 2-372, H3K9me3 peptide, LANCE TR-FRET; 0.15% of 96,000 active; AID 720574;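 active means mean replicate inhibition above about 25%, with at least 55% of replicates also reaching it, limit read from the data, passing the limit was not always enough; inconclusive means only one of those two conditions met; inactive means neither condition met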
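System: N-terminal GST-fused human GASC-1 (KDM4C) fragment, residues 2-372; amount: enzyme final amount 10 nM; incubation: reaction 30 min RT, detection step 1 h RT; medium: HEPES buffer, pH 7.5, plus ascorbate; technique: LANCE TR-FRET, Eu antibody, ULight-streptavidin, EDTA, ex 340 nm, em 618/671 nm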
IDH1 mut inh – inhibitors of human IDH1 R132H; inhibition, % at 10 µM; AID 624101; O75874; 0.18% of 70,000 active; IDH1 R132H reductase, diaphorase/resazurin fluorescence, 60 min; in the data active means inhibition above about 34%; inconclusive means no clear call, values can overlap the other calls; inactive means below about 11%;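 further: 0% = DMSO and 100% = no enzyme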
Target sequence (O75874 whole entry R132H): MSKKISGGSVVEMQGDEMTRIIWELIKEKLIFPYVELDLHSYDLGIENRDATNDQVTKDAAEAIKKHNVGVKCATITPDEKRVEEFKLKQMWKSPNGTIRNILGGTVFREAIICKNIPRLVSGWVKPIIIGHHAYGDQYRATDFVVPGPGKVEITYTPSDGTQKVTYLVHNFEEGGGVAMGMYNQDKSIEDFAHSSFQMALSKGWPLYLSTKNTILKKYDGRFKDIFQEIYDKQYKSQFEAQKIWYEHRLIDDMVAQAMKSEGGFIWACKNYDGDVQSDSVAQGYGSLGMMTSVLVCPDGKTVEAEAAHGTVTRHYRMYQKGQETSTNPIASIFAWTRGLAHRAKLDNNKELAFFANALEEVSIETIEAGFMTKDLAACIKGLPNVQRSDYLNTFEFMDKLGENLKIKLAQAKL
T cruzi growth-1 – inhibitors of T. cruzi proliferation. AID 624255. 5.9% of 77,000 active. inhibition, % at 8.34 µM. T. cruzi beta-gal in NIH3T3, GalScreen luminescence, 90 h;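 active means mean inhibition above about 93%, with at least 55% of replicates each passing it, limit read from the data, passing the limit was not always enough; inconclusive means only one of those two conditions holds; inactive means neither condition holds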
T cruzi growth-2 – Trypanosoma cruzi proliferation inhibition | shares compounds with T cruzi growth-1 | T. cruzi beta-gal in NIH3T3, GalScreen luminescence, 90 h | inhibition, % at 8.35 µM | 72% of 5,600 active;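 active means mean replicate inhibition above about 95% and at least 55% of replicates individually reaching it, limit read from the data; inconclusive means only one of the two criteria is met; inactive means neither criterion is met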
T cruzi growth-3 – blocks T. cruzi growth in NIH3T3 host cells. T. cruzi beta-gal in NIH3T3, GalScreen luminescence, 90 h. shares compounds with T cruzi growth-1. AID 651740. inhibition, % at 2.09 µM. 21% of 5,600 active;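 active means mean inhibition above about 95%, with at least 55% of replicates also reaching it, limit read from the data; inconclusive means meets just one of the two conditions; inactive means meets neither condition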;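 further: plate controls were neutral control median for no effect and positive control median for full effect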
NIH3T3 tox – kills mouse NIH/3T3 fibroblasts; NIH/3T3 viability, CellTiter-Glo ATP luminescence, 90 h; 14% of 5,600 active; cytotoxicity (signal decrease), % at 8.35 µM; shares compounds with T cruzi growth-1;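 active means mean signal decrease across replicates above about 35% based on untreated-well scatter, with enough replicates individually passing, limit read from the data; inconclusive means no rule stated though some were filed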;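 further: 0% = median of neutral control wells and 100% = median of positive control wells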
3T3 cytotox 2 – NIH/3T3 (mouse) viability loss; inhibition, % at 24.9 µM; 56% of 5,600 active; NIH/3T3 viability, CellTiter-Glo ATP luminescence, 90 h; shares compounds with T cruzi growth-1;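 active means mean loss of cell viability signal at or above a set limit, and enough replicates individually reaching it; inconclusive means meets only the mean limit or only the replicate share; inactive means meets neither condition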;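 further: 0% = median of neutral control wells and 100% = median of positive control wells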
Starred values were filed as active, the others as inactive; ? = inconclusive; · = no result shown. Many of the other results were omitted from the sample, so hits are more common in it than they were.

SMILES	KDM4C inh	IDH1 mut inh	T cruzi growth-1	T cruzi growth-2	T cruzi growth-3	NIH3T3 tox	3T3 cytotox 2
Cc1ccc(-c2ccc3c(c2)O[C@H](CN(C)C(=O)C2CCC2)[C@@H](C)CN([C@H](C)CO)S3(=O)=O)cc1	-1	·	57	·	·	·	·
COc1ccc(CN(C)C[C@@H]2OCCCC[C@@H](C)Oc3ccc(NC(=O)Nc4ccc(F)cc4)cc3C(=O)N([C@H](C)CO)C[C@@H]2C)cc1	-3	·	47	·	·	·	·
Cc1cc(C)nc(NS(=O)(=O)c2ccc(NC(=S)NC(=O)c3ccccc3Br)cc2)n1	·	0	·	·	·	·	·
C[C@@H]1CCCCO[C@@H](CN(C)C(=O)Nc2ccccc2)[C@H](C)CN([C@@H](C)CO)C(=O)c2cc(NC(=O)Nc3ccc(F)cc3)ccc2O1	0	0	97*	114*	58	-16	-20
C[C@@H]1CN([C@@H](C)CO)C(=O)c2cc(NC(=O)Nc3cccc4ccccc34)ccc2O[C@@H](C)CCCCO[C@H]1CN(C)Cc1ccc(C(=O)O)cc1	1	·	11	·	·	·	·
COC(=O)c1ccccc1NC(=O)CSc1n[nH]c(-c2ccccc2Cl)n1	·	0	·	·	·	·	·
C[C@H]1CN([C@@H](C)CO)C(=O)c2cccc(NC(=O)c3ccncc3)c2O[C@H]1CN(C)Cc1ccc(C(=O)Nc2ccccc2N)cc1	-1	0	·	·	·	·	·
Cc1ccccc1-c1ccc([C@H]2[C@H](CO)N3CCCCN(C(=O)c4cccnc4)C[C@@H]23)cc1	-2	·	93	·	·	·	·
O=C(C[C@@H]1CC[C@H]2[C@@H](COC[C@H](O)CN2Cc2ccc(Oc3ccccc3)cc2)O1)N1CCN(c2ccccc2)CC1	1	·	130*	102*	62	38*	101*
COc1cccc(CN2CCCCN3[C@H](CO)[C@@H](c4ccc(-c5cccnc5)cc4)[C@H]3C2)c1	0	·	30	·	·	·	·
C[C@@H]1CN([C@H](C)CO)C(=O)c2cc(NC(=O)Nc3ccc(F)cc3)ccc2O[C@@H](C)CCCCO[C@@H]1CN(C)C(=O)Cc1ccccc1	-3	0	87	·	·	·	·
Cc1ccsc1/C=N/NC(=O)CCCCCC(=O)O	·	0	·	·	·	·	·
N#C[C@H]1[C@@H](c2ccc(C3=CCCCC3)cc2)[C@@H](CO)N1C(=O)Nc1ccccc1F	1	-1	69	·	·	·	·
C[C@@H]1CCCCO[C@@H](CN(C)S(=O)(=O)c2cccs2)[C@@H](C)CN([C@H](C)CO)C(=O)c2cc(NS(=O)(=O)c3ccc(Cl)cc3)ccc2O1	0	1	?	106*	72	0	38*
CN(C)C(=O)c1ccc(-c2ccc3c(c2)[C@@H]2[C@@H](CCN2Cc2ccc4c(c2)OCO4)[C@H](CO)N3)cc1	1	·	40	·	·	·	·
CC(=O)N1CC[C@@H]2[C@H](CO)Nc3ccc(-c4cccc(F)c4)cc3[C@@H]21	-1	·	66	·	·	·	·
C[C@H]1CN([C@@H](C)CO)C(=O)Cc2cc(NC(=O)Cc3cn(C)c4ccccc34)ccc2O[C@H]1CN(C)Cc1ccc(C(=O)Nc2ccccc2N)cc1	-2	·	102*	96*	57	24	63*
OC[C@@H]1[C@H](c2ccc(-c3cccnc3)cc2)[C@@H]2CN(CC3CC3)CCCCN12	0	·	104*	67	17	0	-9
O=C(CSc1nnc(-c2cccc([N+](=O)[O-])c2)o1)c1ccc2c(c1)OCCO2	·	0	·	·	·	·	·
C[C@@H]1CCCCO[C@H](CN(C)C(=O)Cc2ccccc2)[C@H](C)CN([C@H](C)CO)C(=O)c2cc(NC(=O)Nc3ccc(F)cc3)ccc2O1	-1	1	103*	107*	108*	-21	2
CCCC#Cc1ccc([C@@H]2[C@H](CO)N3CCCCN(Cc4cncnc4)C[C@@H]23)cc1	-1	·	42	·	·	·	·
O=S(=O)(c1ccccc1)N1CC[C@@H]2[C@H](CO)Nc3ccc(C#Cc4cccc(F)c4)cc3[C@@H]21	-3	·	?	101*	111*	46*	59*
COc1ccc(S(=O)(=O)Nc2ccc3c(c2)C(=O)N([C@@H](C)CO)C[C@H](C)[C@H](CN(C)S(=O)(=O)c2ccc(F)cc2)OCCCC[C@H](C)O3)cc1	-2	·	50	·	·	·	·
COc1ccc(S(=O)(=O)Nc2ccc3c(c2)CC(=O)N([C@H](C)CO)C[C@H](C)[C@H](CN(C)Cc2ccc4c(c2)OCO4)O3)cc1	-1	·	69	·	·	·	·
Cc1cccc(-n2c(N)cc(=O)nc2SCC(=O)N(c2ccccc2)c2ccccc2)c1	·	1	·	·	·	·	·
SMILES	KDM4C inh	IDH1 mut inh	T cruzi growth-1	T cruzi growth-2	T cruzi growth-3	NIH3T3 tox	3T3 cytotox 2
COc1ccc(S(=O)(=O)N(C)C[C@H]2OCCCC[C@@H](C)Oc3ccc(NS(=O)(=O)c4ccc(F)cc4)cc3C(=O)N([C@H](C)CO)C[C@H]2C)cc1	-2	0	114*	106*	75	-17	-17
O=C(NO)c1cccc(C(=O)N/N=C/c2ccccn2)c1	·	0	·	·	·	·	·
C[C@@H]1CCCCO[C@H](CN(C)C(=O)Cc2ccccc2)[C@H](C)CN([C@@H](C)CO)C(=O)c2cc(NC(=O)Nc3ccc(F)cc3)ccc2O1	·	-1	100*	103*	10	-24	-34
N#Cc1ccccc1CSc1nnc(Cc2cccc3ccccc23)n1-c1ccccc1	·	0	·	·	·	·	·
COc1ccc2[nH]c(=O)c(CN(C)S(=O)(=O)c3ccc(C)cc3)cc2c1	·	0	·	·	·	·	·
CN(CC(N)=O)S(=O)(=O)c1ccc2ccccc2c1	·	0	·	·	·	·	·
CS(=O)(=O)Nc1ccc2c(c1)[C@@H]1C[C@@H](CC(=O)NCc3ccncc3)O[C@@H](CO)[C@@H]1O2	0	-1	-43	·	·	·	·
COc1ccc([N+](=O)[O-])cc1NC(=O)CS(=O)(=O)Cc1ccccc1	·	0	·	·	·	·	·
Cc1ccc(S(=O)(=O)N[C@H]2CC[C@@H](CCNC(=O)Cc3ccccn3)O[C@H]2CO)cc1	1	0	79	·	·	·	·
Cc1nnc(SCC(=O)Nc2sc3c(c2C#N)CCC(C(C)(C)C)C3)s1 (centres undefined)	·	1	·	·	·	·	·
COC(=O)C[C@H]1CC[C@@H]2[C@@H](COc3ccc(NC(=O)Nc4cccc(Cl)c4)cc3C(=O)N2C)O1	2	·	26	·	·	·	·
Cc1cccc(S(=O)(=O)N2CC[C@@H]3[C@H]2c2cc(Br)ccc2N(C)[C@H]3CO)c1	-2	·	74	·	·	·	·
N#C[C@@H]1[C@H](c2ccc(C3=CCCCC3)cc2)[C@H](CO)N1C(=O)c1ccccn1	4	·	101*	100*	105*	16	15
CN1C(=O)c2cc(NC(=O)c3ccc(F)c(F)c3)ccc2OC[C@@H]2O[C@H](CC(=O)N[C@H]3CCN(Cc4ccccc4)C3)CC[C@H]21	1	·	111*	99*	58	-14	-11
C[C@@H]1CN([C@@H](C)CO)S(=O)(=O)c2ccc(/C=C/c3ccccc3)cc2O[C@@H]1CN(C)Cc1cncnc1	-3	-4	108*	?	89	58*	70*
C/C=C/c1ccc([C@H]2[C@@H](CO)N(c3nc(CC)cs3)[C@H]2C#N)cc1	3	·	101*	81	32	-14	26*
Cc1ccc(S(=O)(=O)N(C)CC(=O)Nc2ccc(Nc3ccccc3)cc2)cc1	·	-1	·	·	·	·	·
CC(C)N(C(=O)NC(=O)c1ccc(F)cc1F)C(C)C	·	0	·	·	·	·	·
CCC(=O)N1CC[C@H]2[C@@H]1c1cc(-c3cccc(OC)c3)ccc1N(C)[C@H]2CO	0	·	99*	101*	77	11	-4
Cc1ccc(N(CC(N)=O)S(=O)(=O)c2ccc(Cl)cc2)cc1	·	0	·	·	·	·	·
